Screens: PubChem BioAssay, Johns Hopkins Ion Channel Center
RGS4 pot = RGS4 potentiation or activation; HEK293 M3R/inducible RGS4, carbachol calcium flux Fluo4; stronger effect = lower value; B-score at 10 µM; 310,000 compounds, 0.92% hits;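 active = B-score of the integrated calcium signal more than 4 SD below the library mean, with starting fluorescence not abnormally high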;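 also: negative B-score means reduced calcium response which marks RGS4 activation or potentiation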
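System – HEK293 FlpIn-TREx cells, stable M3R, doxycycline-inducible RGS4 · Reagent – ECmax carbachol challenge · Times – compound preincubation 20 min at room temperature before agonist · Technique – Fluo4 fluorescence kinetic imaging of calcium · Measure – B score of integrated Fluo4 ratio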
MrgX1 agonist = human MrgX1 receptor agonism, primary screen | B-score at 10 µM | MrgX1-HEK293 cells, Fluo-4 calcium fluorescence, agonist mode; stronger effect = higher value | 310,000 compounds, 0.44% hits | AID 588627 | Q96LB2;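 active = calcium response B-score plate-corrected fluorescence ratio at least 3 library SD, with starting fluorescence B-score inside 5 SD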
Target sequence (Q96LB2 whole entry, looked up): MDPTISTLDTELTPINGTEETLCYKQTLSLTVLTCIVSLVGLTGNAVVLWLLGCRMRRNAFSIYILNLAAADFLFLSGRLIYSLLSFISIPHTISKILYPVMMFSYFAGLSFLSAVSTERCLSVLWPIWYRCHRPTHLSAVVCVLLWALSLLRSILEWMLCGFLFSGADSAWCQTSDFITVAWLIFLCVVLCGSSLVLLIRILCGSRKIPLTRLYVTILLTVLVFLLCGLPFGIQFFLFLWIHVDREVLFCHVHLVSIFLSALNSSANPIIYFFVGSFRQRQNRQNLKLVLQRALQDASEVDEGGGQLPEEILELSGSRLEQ
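Test system: Stable human MrgX1 HEK293 cell line | Schedule: Overnight plating before 1 h dye loading | Read-out basis: Baseline-normalised fluorescence change ratio, B-scored | Detection: Kinetic calcium dye fluorescence, Fluo-4 NW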
MrgX1 PAM = allosterically activates human MrgX1 receptor signaling | MrgX1-HEK293, Fluo-4 calcium flux, FDSS; stronger effect = higher value | B-score at 10 µM | 310,000 compounds, 0.63% hits;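 active = plate-corrected calcium response at least 3 library SD above typical, normal starting fluorescence, not activating the receptor alone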;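 also: compound read alongside a low EC10 to EC30 dose of BAM8-22 agonist; peak minus trough fluorescence over baseline measured at the second addition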
RGS4 block = inhibitors of human RGS4; P49798; HEK293 M3R/RGS4 inducible, Fluo-4 calcium flux; stronger effect = higher value; triggered by carbachol at its EC20; B-score at 10 µM; 310,000 compounds, 0.45% hits; AID 463165;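 active = B-score, a plate-corrected calcium signal, over three deviations above library mean, with baseline fluorescence within five deviations of library mean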;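 also: RGS4 expression induced by doxycycline in cells with stable M3 receptor; B-score is computed from the integrated fluorescence ratio over baseline after carbachol; higher B-score means a larger calcium signal and so more RGS4 inhibition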
Target sequence (P49798 whole entry, looked up): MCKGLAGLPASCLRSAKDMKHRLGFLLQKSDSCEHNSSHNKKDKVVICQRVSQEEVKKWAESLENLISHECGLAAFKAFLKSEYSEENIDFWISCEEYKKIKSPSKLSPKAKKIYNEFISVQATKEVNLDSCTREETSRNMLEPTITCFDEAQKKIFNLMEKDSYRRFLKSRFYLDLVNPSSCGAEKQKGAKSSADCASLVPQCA
MrgX1 antagonist = human MrgX1 receptor antagonism, primary screen | Q96LB2 | MRGX1-HEK293 calcium flux, Fluo-4, BAM8-22 antagonism; stronger effect = lower value | B-score at 10 µM | 310,000 compounds, 1.3% hits;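 active = calcium-response B-score plate-corrected more than 3 library SD below zero, starting fluorescence within 5 deviations, no agonist response on first addition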;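 also: peak minus trough fluorescence over baseline after final BAM8-22 challenge near maximal dose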
MrgX1 ag confirm = confirmation of human MrgX1 receptor agonists | 600 compounds, 78% hits | shares compounds with MrgX1 agonist | AID 602412 | MrgX1-HEK293, Fluo-4 calcium fluorescence, FDSS | activation, % at 10 µM;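 active = calcium signal rise, corrected for plate position, at least 3 library SD high, with starting brightness within 5 such deviations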
HEK293 Ca flux = counter-screen for MrgX1 antagonists: effect in parental HEK293 cells; shares compounds with MrgX1 antagonist; Fluo-4 calcium fluorescence, FDSS; fluorescence ratio F(max-min)/F0 at 10 µM; 4,000 compounds, 2% hits; AID 624111;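 active = duplicate-averaged calcium fluorescence ratio at least three times the standard deviation of buffer wells, a nonspecific response in parental cells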
HEK293 Ca counter = counter-screen for MrgX1 allosteric activators: effect in parental HEK293 cells | shares compounds with MrgX1 antagonist | parental HEK293 calcium flux, Fluo-4 fluorescence ratio; stronger effect = higher value | fluorescence ratio F(max-min)/F0 at 10 µM | 4,000 compounds, 0.4% hits;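 active = calcium fluorescence ratio, averaged over duplicates, at least 3 SD of the buffer-well ratio, meaning a nonspecific response in receptor-free cells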;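 also: untransfected parental HEK293 lacking MrgX1 used as counterscreen for MrgX1 allosteric activators; fluorescence change taken during the second addition on a kinetic imager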
HEK293 Ca cntr2 = counter-screen for MrgX1 activators: effect in parental HEK293 cells. shares compounds with MrgX1 antagonist. fluorescence ratio F(max-min)/F0 at 10 µM. 4,000 compounds, 8.7% hits. Fluo-4 calcium fluorescence (FDSS); stronger effect = higher value;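 active = calcium fluorescence ratio at least three times the spread of buffer wells, meaning a non-specific response in parental cells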
The depositor's hits bear a star; i = inactive; · = not tested or not shown. In the library only some 3.5% were active in any assay of this set; here they are far more common.

SMILES	RGS4 pot	MrgX1 agonist	MrgX1 PAM	RGS4 block	MrgX1 antagonist	MrgX1 ag confirm	HEK293 Ca flux	HEK293 Ca counter	HEK293 Ca cntr2
O=c1c2cc(Br)ccc2nc(-c2ccc(Cl)cc2)n1O	i	143*	i	i	i	661.4%*	i	i	129*
COc1ccc2c(c1)CC/C(=C\Nc1ccc3c(c1)OCO3)C2=O	i	26.9*	i	i	i	i	i	i	i
CC1(C)CC(=O)C(C(C2=C(O)CC(C)(C)CC2=O)c2ccc(Cl)c([N+](=O)[O-])c2)C(=O)C1 (stereo not drawn)	i	91*	i	i	i	i	i	i	i
Cc1cc(N2CCC(C)CC2)nc(NCc2ccccc2)n1	-7.02*	45.7*	i	i	i	148.2%*	i	i	i
CCCCNc1cc(C)nc(NCc2ccccc2)n1	i	28.7*	i	i	i	240.8%*	i	i	i
O=C(CCn1cccn1)Nc1ccc(-c2ccno2)cc1	i	i	i	i	i	·	·	·	·
Clc1ccc2[nH]c3c(N4CCC5(CC4)OCCO5)ncnc3c2c1	i	41.9*	i	i	i	238.3%*	i	i	49.6*
Cc1ccc(-c2nc3cc(Br)cnc3nc2-c2ccc(C)cc2)cc1	i	i	i	i	i	·	·	·	·
C=CCSC(=S)NC1CCS(=O)(=O)C1 (stereo not drawn)	i	30.8*	i	i	i	i	i	i	i
O=C(NNC(=S)NC(=O)C12CC3CC(CC(C3)C1)C2)c1ccncc1	i	117*	i	i	i	600.4%*	i	i	121*
COc1cc(/C=C2\C(=N)N3N=CSC3=NC2=O)ccc1OS(=O)(=O)c1ccccc1	i	73*	i	i	i	382.5%*	i	i	77*
C/C(=N\Nc1ncnc2sc(C)c(C)c12)c1ccccn1	i	72.3*	i	i	i	499.1%*	0.461*	i	101*
CCOc1ccc(NS(=O)(=O)c2ccc(C(=O)NCC3(N(C)C)CCCCC3)cc2)cc1	i	i	i	i	i	·	·	·	·
Cc1cc(=O)[nH]c(SCC(=O)Nc2ccc(F)cc2)c1C#N	i	i	i	i	i	·	·	·	·
Nc1c(C(=O)c2ccccc2)oc2ccccc12	i	i	i	i	i	·	·	·	·
CC(=O)c1cccc(S(=O)(=O)NC2CCCCCC2)c1	i	i	i	i	i	·	·	·	·
COc1ccc(O[C@H]2C=C[C@@H](c3ccccc3)O[C@@H]2COC(=O)CC/C(C)=N/O[C@@H](C)c2cc(-c3c(C)cc(C)cc3C)no2)cc1	i	·	·	i	·	·	·	·	·
COc1cc(OC)cc(C(=O)NC(=S)NNC(=O)Cc2cccs2)c1	i	72.1*	i	i	i	534.8%*	i	i	102*
COc1cccc(/C=N/NC(=O)C(=O)N2CCCC2)c1O	i	i	i	i	i	·	·	·	·
Cc1ccccc1NC(=O)CN1CCOCC1	i	35.4*	i	i	i	i	i	i	i
CSc1ncccc1C(=O)NCCc1ccc(S(N)(=O)=O)cc1	i	32.8*	i	i	i	i	i	i	i
Cc1ccc2nc(/C(C#N)=C\c3ccc(N4CCOCC4)o3)[nH]c2c1	i	68.4*	i	i	i	i	0.334*	i	i
O=C(Nc1cc(Cl)ccc1-n1cncn1)c1ccc([N+](=O)[O-])o1	i	i	i	i	i	·	·	·	·
Fc1ccc(CCNC(=S)Nc2ccc(F)c(Cl)c2)cc1	i	30.1*	i	i	i	149.5%*	i	i	i
O=C(CCC1CCCC1)c1c(O)c2ccccc2oc1=O	i	87.3*	i	i	i	564.2%*	i	i	111*
SMILES	RGS4 pot	MrgX1 agonist	MrgX1 PAM	RGS4 block	MrgX1 antagonist	MrgX1 ag confirm	HEK293 Ca flux	HEK293 Ca counter	HEK293 Ca cntr2
Cc1csc(NC(=O)c2cc(=O)[nH]c3ccc(S(=O)(=O)N4CCOCC4)cc23)n1	i	54.8*	i	i	i	265.9%*	i	i	i
Oc1c(C=NCc2ccc(F)cc2)[nH]c2ccc(Br)c(Cl)c12	i	27.3*	i	5.71*	i	332.0%*	i	i	70.7*
COC1CCN(C(=O)CC2C(=O)NCCN2CC(C)(C)C)CC1 (stereo not drawn)	i	i	i	i	i	·	·	·	·
COc1ccc(N=Cc2c(OC)ccc3ccccc23)cc1	i	i	i	i	i	·	·	·	·
Cc1csc(Nc2nc(N)c(C(=O)Nc3ccccc3)o2)n1	i	i	i	i	i	·	·	·	·
Cc1cc(NC(=O)Nc2cccc([N+](=O)[O-])c2)no1	i	i	i	i	i	·	·	·	·
CCOC(=O)C1CCN(Cc2cccc(Oc3ccc(Cl)cc3)c2)CC1	i	i	i	i	i	·	·	·	·
CCOC(=O)c1ccc(N2C(=O)C3C(C2=O)C(C(=O)c2ccc(Cl)cc2)N2CCCC32)cc1 (stereo not drawn)	i	43.1*	i	i	i	i	i	i	52.3*
O=C1C(Cl)=C(NCCCO)C(=O)c2ccccc21	i	i	i	i	i	·	·	·	·
CN(C)c1ccc(/C=C(/C(=O)c2ccc(Cl)cc2Cl)n2cncn2)cc1	i	76.9*	i	i	i	i	0.328*	i	i
CCOc1ccc([C@@H]2CC=C(C(=O)O)CN2S(=O)(=O)c2ccc(C)cc2)cc1	·	i	i	·	i	·	·	·	·
O=S(=O)(Cc1ccccc1)N1CCN(c2ncccn2)CC1	i	i	i	i	i	·	·	·	·
